Results: article PMC12638245 (Nature Metabolism, 2025)

Tests used:
ChREBP = details: G3P added to HEK293T cells expressing ChREBP and MLX; cited from earlier work
[1] = test system: hepatic ChREBP transcription programme; assay type: in vivo, mouse; details: liver
How it was run: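 Mice aged 8–16 weeks, single-housed on chow with water or 5% (w/v) glycerol as the only drink for 2 days. Livers freeze-clamped in liquid nitrogen. RNA from 20 mg liver, DNase-treated, RIN >5.0; libraries from 150 ng RNA. Paired-end 150 bp sequencing, >20 million read pairs per sample. HTSeq counts, TMM normalisation in edgeR, GLMs with sequencing batch as covariate.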

circulating FGF21 = test: Serum FGF21 ELISA in mice given 5%; assay type: in vivo, mouse; details: mice of each genotype, 5% (w/v) glycerol in drinking water for 2 days, vs water
How it was run: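 Mice aged 8–16 weeks, single-housed for 2 days on chow with water or 5% (w/v) glycerol. Blood taken at decapitation; serum spun 8,000g, 10 min, 4 °C. Sandwich ELISA: samples 2 h at room temperature, HRP-conjugated anti-FGF21 2 h, substrate 30 min, read at 450 nm with 570 nm correction. Haemolysed samples excluded; genotype-blinded analysis; two-way ANOVA with Tukey.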

[2] = test system: hepatic G3P, hexose phosphates, pentose phosphates; test: Targeted LC-MS metabolomics of mouse liver; assay type: in vivo
How it was run: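 Freeze-clamped liver powder (2.0 mg) spiked with 13C3-G3P (2.28 µM final) or a 13C yeast extract internal standard (hexose/pentose phosphates). Boiling 25% 10 mM HEPES/75% ethanol extraction, 55 °C 5 min, sonication, spin at 16,100g, dried, diluted 20-fold. Ion-pair reversed-phase UHPLC (tributylamine/acetic acid, methanol gradient), negative-mode targeted MS2. G3P and hexose phosphates quantified; pentose phosphates relative only.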

[3] = genotype and/or addition of glycerol

Compound	protection of ChREBP from thermal precipitation (ChREBP)	induction of ChREBP transcripts by glycerol ([1]; Slc25a13-/- Gpd2-/- double mutant)	Srebf1 expression ([1]; addition of glycerol)	induction of ChREBPα transcript by glycerol ([1]; wild-type and single mutant strains)	circulating FGF21 (circulating FGF21)	hepatic concentrations of hexose phosphates [2, 3]	relative levels of pentose phosphates in liver [2, 3]	hepatic G3P level ([2]; glycerol-exposed male mice, each of the four genotypes, vs water)
O=P(O)(O)OCC(O)CO (centres unmarked) [G3P, glycerol-3-phosphate]	protected ChREBP from thermal precipitation							
OCC(O)CO [glycerol]		no further induction	unaffected	two- to threefold	significantly elevated circulating FGF21	not altered	unaffected	tended to be higher
